Data on 55 compounds can be found in PubChem BioAssay AID2300 (The Scripps Research Institute Molecular Screening Center, 2010).

Among all 320,000 compounds or so, about 380 (0.12%) were called active. The sample holds actives, similar compounds and a random draw of the others, so the mix is not that of the screen. Values without a mark were called inactive.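 Rule for the calls: active = percent inhibition above the cutoff of mean plus 3 SD of all tested compounds, set per screening campaign (cut at about 20% in these data); inactive = the rest.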

The assay deals with Photoreceptor-specific nuclear receptor (Homo sapiens) (UniProt Q9Y5X4). The experiment in a line: disruption of NR2E3 corepressor interaction – biochemical, TR-FRET, GST-NR2E3, biotin-RetCOR, NR2E3 agonist project, primary screen (AID 2300).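 Note: 0% = DMSO wells and 100% = biotin wells as full block of FRET.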 The note with it: 1536-well, at 4.78 µM, hits give high values. In a few lines: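 Material – GST-tagged NR2E3 plus biotinylated RetCOR corepressor · Quantity – NR2E3 fusion 1.35 nM · Times – 5 h incubation at 4 °C · Medium – pH 7.5 Tris-based buffer · Technique – TR-FRET, Eu(K)-anti-GST donor, streptavidin-D2 acceptor, ex 340, em 617/671 nm · Benchmarks – high control biotin, low control 0.6% DMSO · Format – 1536-well plates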
Sequence of Photoreceptor-specific nuclear receptor (Homo sapiens) (Q9Y5X4 whole entry, looked up, the tested form may be a part): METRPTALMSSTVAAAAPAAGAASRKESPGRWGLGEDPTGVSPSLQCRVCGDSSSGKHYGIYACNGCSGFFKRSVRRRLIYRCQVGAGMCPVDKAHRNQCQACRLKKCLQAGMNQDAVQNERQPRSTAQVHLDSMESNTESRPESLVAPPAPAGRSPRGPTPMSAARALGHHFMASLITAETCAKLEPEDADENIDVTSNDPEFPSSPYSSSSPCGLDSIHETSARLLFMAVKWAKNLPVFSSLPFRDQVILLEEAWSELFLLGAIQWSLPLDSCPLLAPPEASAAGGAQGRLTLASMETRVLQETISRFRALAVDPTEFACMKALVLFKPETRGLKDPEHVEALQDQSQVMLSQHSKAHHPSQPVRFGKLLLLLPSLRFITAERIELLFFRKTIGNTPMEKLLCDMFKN
For orientation: Time-resolved FRET reads energy transfer from a long-lived donor to a nearby acceptor.
On to `O=S(=O)(Nc1n[nH]c(C(F)(F)F)n1)c1ccccc1`, for which the inhibition of corepressor binding is 6.01%. Turning to `NC(=S)c1ccc(C(N)=S)o1`, the inhibition of corepressor binding was 2.26%. Regarding `Cc1cccc(NC(=O)c2sc3nc(N4CCOCC4)c4c(c3c2N)CCCC4)c1`, the inhibition of corepressor binding is 27.8% (active). Regarding `Cc1ccccc1NC(=O)COc1cccc2c1CCNC2=O`, the inhibition of corepressor binding was -2.78%. Regarding `CC1CCN(S(=O)(=O)c2ccc3c(c2)n(C)c(=O)n3C)CC1`, the inhibition of corepressor binding is 0.8%.

For the compound `CCN(CC)Cc1csc2ccc(Br)cc12`, the inhibition of corepressor binding is -3.8%. Take `Cc1ccc(CC(=O)Nc2ccc(S(=O)(=O)N3CCOCC3)cc2)cc1C`: the inhibition of corepressor binding is 1.54%. Take `Cc1cc(C)c(C)c(S(=O)(=O)N2CCN(C(=O)c3ccc4c(=O)n5c(nc4c3)CCC5)CC2)c1C`: the inhibition of corepressor binding was -2.52%. As for `CCOc1ccc(CCNC(=O)C2=C(C)C(=O)OC23CCC(C)CC3)cc1OCC` (stereo not given), the inhibition of corepressor binding was -3.37%.

As to `Cc1ccc(NC(=O)C2(N3CCC3=O)CCCCC2)cc1`, the inhibition of corepressor binding is 3.49%.

In the case of `FC(F)Oc1ccccc1NC(=S)Nc1cccc(Cl)c1Cl`, the inhibition of corepressor binding was 3.12%. Turning to `Cn1c(=O)c(=O)n(C)c2cc(S(=O)(=O)CCC(=O)N3CCCCC3)ccc21`, the inhibition of corepressor binding was 1.89%. The figure for `CC(=O)N1CCSc2ccc(S(=O)(=O)N3CCC(C)CC3)cc21` is -0.82%. The figure for `O=C(NCCO)C(=O)NCC(c1ccc2c(c1)OCO2)N1CCN(c2ccc(F)cc2)CC1` (stereo not given) is -1.84%; for `O=C(CSc1nc2c(cnn2-c2ccc(F)cc2)c(=O)[nH]1)N1CCCCCC1` it is -0.57%.

For the compound `COc1ccc2oc(C(=O)N(CC(C)C)C3CCS(=O)(=O)C3)c(C)c2c1` (stereo not given), the inhibition of corepressor binding was 3.14%.

For `O=C(NCC(c1ccco1)N1CCc2ccccc21)c1cccc(F)c1` (stereo not given), the inhibition of corepressor binding was -1.2%. The figure for `Oc1c(Br)cc(/C=N/NC(=S)NCC2CCCO2)cc1Br` (stereo not given) is 1.11%; for `Cc1nc(SCC(=O)NC2CCCC2)[nH]c(=O)c1C` it is -2.03%. The figure for `CCCCCCSc1nsc(N)n1` is 3.46%. In the case of `CC(=O)Nc1sc2c(c1C(c1cccc(F)c1)N1CCN(CCO)CC1)CCCC2` (stereo not given), the inhibition of corepressor binding was 2.91%. Consider `NS(=O)(=O)c1ccc(NC2=CC(c3ccc(F)cc3)N(c3ccc(S(N)(=O)=O)cc3)C2=O)cc1` (stereo not given), for which the inhibition of corepressor binding is 1.09%.

As for `CCCCSc1nc2c(c(=O)n1CC)SC(C)C2` (stereo not given), the inhibition of corepressor binding is 4.84%.

As to `N#C/C(C(=S)Nc1ccccc1)=C1/NN=C(N2CCOCC2)N1c1ccccc1`, the inhibition of corepressor binding was -1.05%.

For `CCCc1cc(=O)[nH]c(SCC(=O)Nc2sc3c(c2C#N)CCCC3)n1`, the inhibition of corepressor binding is 1.75%.

Regarding `CCOc1ccc(OCC)c(NC(=O)C(NS(=O)(=O)c2ccc3c(c2)oc(=O)n3C)C(C)C)c1` (stereo not given), the inhibition of corepressor binding was 5.32%. Turning to `O=c1ccc2c(-c3ccccc3S(=O)(=O)O)c3ccc(O)c(O)c3oc-2c1O`, the inhibition of corepressor binding was 13.9%. The figure for `O=C1C(=O)N(CCN2CCOCC2)C(c2ccccn2)/C1=C(/O)c1ccc(Cl)cc1` (stereo not given) is -1.05%. On to `COc1cccc(N(CC(=O)NCCSc2ccccn2)S(C)(=O)=O)c1`, for which the inhibition of corepressor binding was -2.09%. The figure for `CCOc1cc(NC(=S)NCCCOC)c(OCC)cc1NC(=O)c1ccco1` is 1.79%; for `COc1cccc(-n2c(=S)[nH]c3c(oc4ccccc43)c2=O)c1` it is 29.2% (active). The figure for `CSc1nc2c(c(=O)[nH]1)C(c1cccc(Cl)c1Cl)CC(=O)N2` (stereo not given) is 5.66%; for `CCOc1cc(NC(=O)CCl)c(OCC)cc1NC(C)=O` it is -2.07%; for `CCc1cc2c(SCC(=O)Nc3ncc(Cl)c(C)c3Cl)ncnc2s1` it is 2.24%.

For `O=C(NCCCNC(=O)NC1CCCCC1)NC1CCCCC1`, the inhibition of corepressor binding was 1.65%. On to `CN(Cc1ccccc1Cl)C(=O)C1CCC(=O)N(CCc2cccc(F)c2)C1` (stereo not given), for which the inhibition of corepressor binding was -0.98%. On to `Cc1ccc(C(C)C)c(OCc2nnc(SCC(=O)Nc3nccs3)n2C)c1`, for which the inhibition of corepressor binding was 2.5%. On to `CN(Cc1ccccc1F)C(=O)C(Cc1ccccc1)NC(=O)c1ccccc1` (stereo not given), for which the inhibition of corepressor binding is 0.68%.

On to `COc1cc(C(F)(F)F)c(C(=O)N(C)c2ccc(Cl)cc2)cn1`, for which the inhibition of corepressor binding is -2.07%. In the case of `O=C(CCCCO)c1ccc(O)c(Cl)c1`, the inhibition of corepressor binding was -2.2%. On to `O=C(COC(=O)c1ccccc1SCC(=O)NC1CCCCC1)NC1CCCCC1`, for which the inhibition of corepressor binding was -5.62%. For the compound `COc1ccc(C2c3[nH]c4ccccc4c3CCN2CCCn2cccn2)cc1C` (stereo not given), the inhibition of corepressor binding is 1.77%.

On to `COc1cc(C(=O)NCC(c2ccco2)N2CCCC2)ccc1OCc1ccccc1` (stereo not given), for which the inhibition of corepressor binding was 2.49%. The figure for `COCCNC(=O)CN1C(=O)CSc2ncccc21` is 4.79%; for `C=C1c2c(Cl)ccc(O)c2C(O)=C2C(=O)[C@]3(O)C(O)=C(C(N)=O)C(=O)[C@@H](N(C)C)[C@@H]3[C@@H](O)C12` (stereo not given in full) it is 3.15%; for `O=C(COC(=O)Cc1ccc(Br)cc1)Nc1c(F)c(F)c(F)c(F)c1F` it is -1.39%.

With `CN(CC(=O)NCc1ccc2c(c1)OCO2)CC(=O)Nc1ccc(F)c(F)c1F`, the inhibition of corepressor binding was 1.07%. On to `COc1ccc(N2CCN(C(=O)C3CCN(S(=O)(=O)c4ccc(C)cc4)CC3)CC2)cc1`, for which the inhibition of corepressor binding is 6.37%. The same measure for `C/C(=C\c1ccco1)CN1CCC(N2CCC(C(=O)N3CCOCC3)CC2)CC1`: -0.38%; for `COc1cccc(CNC(=O)c2cccnc2Sc2ccc(Cl)cc2)c1`: 0.2%; for `CC1(C)Cc2ccccc2-c2[nH]c(=S)[nH]c(=O)c21`: 49.1% (active). The figure for `CCCOC1CCCN(Cc2cn(C)nc2-c2ccccc2F)C1` (stereo not given) is -1.73%; for `O=C(COc1ccc2c3c(c(=O)oc2c1)CCCC3)NCC(O)c1ccccc1` (stereo not given) it is 1.28%; for `CC(=O)COc1ccc2c(-c3ccccc3)cc(=O)oc2c1` it is 3.24%. Turning to `O=C(COc1coc(CN2CCN(c3ccccc3F)CC2)cc1=O)N1CCc2ccccc21`, the inhibition of corepressor binding is -1.02%.
